From ChEMBL document CHEMBL4382248, “Optimization of a 1,3,4-oxadiazole series for inhibition of Ca2+/calmodulin-stimulated activity of adenylyl cyclases 1 and 8 for the treatment of chronic pain” (Eur J Med Chem, 2019) come the findings set out here.

Activity calls are given as the source filed them. The rule behind the calls is not given here.

One series has as its system HEK293. Briefly: (§1) Cytotoxicity against HEK293 cells expressing human AC1 at 30 uM preincubated for 30 mins followed by A23187 stimulation and measured after 1 hr by CellTiter-Glo luminescent cell viability assay relative to control. The note with it: hek293, 1 h, 30 µM. In kind it is cell-based. The method in brief:
(§2)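 Cytotoxicity in HEK lines stably expressing AC1 or AC8: single 30 µM dose, 90 min incubation. Viability was read by luminescent ATP reporter as % of DMSO-treated (100%) and Triton-X-treated (0%) controls.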

In series [1] the target is T1, Adenylate cyclase type 8 (Homo sapiens, UniProt P40145). Put plainly: Inhibition of human AC8 expressed in HEK293 cells assessed as decrease in A23187-stimulated cAMP accumulation at 30 uM preincubated for 30 mins followed by A23187 stimulation and measured after 1 hr by fluorescence assay relative to control. Type of series: cell-based. The method in brief:
(§3)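 HEK cells stably expressing AC1 or AC8; Ca2+/calmodulin-stimulated cAMP accumulation measured. Dose-response curves began at 30 µM. […] Values are the mean and SEM of three independent experiments.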
Background: Cyclic AMP is a second messenger, typically raised through Gs and lowered through Gi signalling.

Series [2] concerns the target T2, Adenylate cyclase type 1 (Homo sapiens, UniProt Q08828). Put plainly: Inhibition of human AC1 expressed in HEK293 cells assessed as decrease in A23187-stimulated cAMP accumulation at 30 uM preincubated for 30 mins followed by A23187 stimulation and measured after 1 hr by fluorescence assay relative to control. In kind it is cell-based. The method in brief:
as §3
Target sequence in this assay (Q08828 whole entry, looked up): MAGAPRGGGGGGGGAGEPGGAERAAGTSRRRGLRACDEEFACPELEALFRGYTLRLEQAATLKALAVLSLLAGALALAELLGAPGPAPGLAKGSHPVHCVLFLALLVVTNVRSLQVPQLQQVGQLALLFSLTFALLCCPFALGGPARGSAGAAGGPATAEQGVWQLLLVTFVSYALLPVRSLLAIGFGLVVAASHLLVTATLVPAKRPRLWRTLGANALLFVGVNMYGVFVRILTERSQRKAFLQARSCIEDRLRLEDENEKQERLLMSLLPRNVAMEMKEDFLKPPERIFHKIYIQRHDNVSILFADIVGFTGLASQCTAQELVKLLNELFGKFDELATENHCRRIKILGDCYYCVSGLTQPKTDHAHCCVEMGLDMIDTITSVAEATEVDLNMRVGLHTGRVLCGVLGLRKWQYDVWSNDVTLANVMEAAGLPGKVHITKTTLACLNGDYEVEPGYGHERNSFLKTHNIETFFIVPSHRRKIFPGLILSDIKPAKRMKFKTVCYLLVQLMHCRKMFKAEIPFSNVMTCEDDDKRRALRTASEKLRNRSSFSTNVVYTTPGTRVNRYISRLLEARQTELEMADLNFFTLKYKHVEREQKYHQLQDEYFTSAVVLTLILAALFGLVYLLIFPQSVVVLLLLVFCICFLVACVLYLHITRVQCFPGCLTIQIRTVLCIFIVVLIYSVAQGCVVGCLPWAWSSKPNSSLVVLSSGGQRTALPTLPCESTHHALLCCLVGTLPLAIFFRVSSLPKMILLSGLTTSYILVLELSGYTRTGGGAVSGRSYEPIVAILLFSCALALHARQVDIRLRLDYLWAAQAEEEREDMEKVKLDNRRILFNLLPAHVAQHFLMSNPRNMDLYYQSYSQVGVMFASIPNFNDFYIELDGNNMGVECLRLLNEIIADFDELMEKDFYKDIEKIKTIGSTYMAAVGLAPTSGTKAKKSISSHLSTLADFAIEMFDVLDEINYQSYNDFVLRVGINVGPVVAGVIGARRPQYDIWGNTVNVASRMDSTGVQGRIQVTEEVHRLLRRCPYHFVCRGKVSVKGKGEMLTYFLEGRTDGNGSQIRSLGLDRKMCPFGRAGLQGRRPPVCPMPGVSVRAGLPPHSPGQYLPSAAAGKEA

Series [3] has as its target T2, Adenylate cyclase type 1. Put plainly: Inhibition of human AC1 expressed in HEK293 AC3/AC6 deficit cells assessed as decrease in forskolin-stimulated cAMP accumulation preincubated for 30 mins followed by forskolin stimulation and measured after 1 hr by fluorescence assay. In kind it is cell-based. The gist of the method: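 HEK cells lacking AC3/AC6 were transiently transfected with AC1. Cells were incubated with test compounds in the presence of forskolin at 3, 10 or 30 µM, and cAMP accumulation was measured.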
Target sequence in this assay (Q08828 whole entry, looked up): as above

Series [4] is described as follows: as §1. Type of series: cell-based. The note with it: HEK293 cells expressing human AC1, read-out: Activity. The method in brief:
as §2

The target of series [5] is Adenylate cyclase type 5 (Homo sapiens) (UniProt O95622). Briefly: Inhibition of human AC5 expressed in HEK293 cells assessed as forskolin-stimulated cAMP accumulation at 30 uM preincubated for 30 mins followed by forskolin stimulation and measured after 1 hr by fluorescence assay relative to control. In kind it is cell-based. On the set-up: scale not given: the % may be the effect or the level left. The method in brief: (§4)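 Group 2 AC2 (PKC-stimulated) or group 3 AC (forskolin-stimulated) cells were exposed to a single 30 µM dose (n = 3). cAMP activity was normalized to DMSO controls set as 100%.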

The target in series [6] is Adenylate cyclase type 2 (Homo sapiens) (UniProt Q08462). Briefly: Inhibition of human AC2 expressed in HEK293 cells assessed as PMA-stimulated cAMP accumulation at 30 uM preincubated for 30 mins followed by PMA stimulation and measured after 1 hr by fluorescence assay relative to control. Type of series: cell-based. On the set-up: scale not given: the % may be the effect or the level left. The method in brief:
as §4

Series [7] addresses T2, Adenylate cyclase type 1. Put plainly: Inhibition of human AC1 expressed in HEK293 cells assessed as decrease in A23187-stimulated cAMP accumulation preincubated for 30 mins followed by A23187 stimulation and measured after 1 hr by fluorescence assay. In kind it is cell-based. The method in brief: as §3
Target sequence in this assay (Q08828 whole entry): as the sequence (Q08828 whole entry, looked up) above
Series [8] deals with T1, Adenylate cyclase type 8. Briefly: Inhibition of human AC8 expressed in HEK293 cells assessed as decrease in A23187-stimulated cAMP accumulation preincubated for 30 mins followed by A23187 stimulation and measured after 1 hr by fluorescence assay. Type of series: cell-based. The method in brief:
as §3

The species entered for a further series is Homo sapiens. Put plainly: Selectivity ratio of IC50 for human AC8 expressed in HEK293 cells to IC50 for human AC1 expressed in HEK293 cells. In kind it is cell-based.
Series [9] concerns the target T2, Adenylate cyclase type 1. Briefly: Inhibition of AC1 (unknown origin) expressed in HEK cells assessed as decrease in A23187-stimulated cAMP accumulation preincubated for 30 mins followed by A23187 stimulation and measured after 1 hr. Type of series: cell-based. The method in brief:
as §3
Target sequence in this assay (Q08828 whole entry): as the sequence (Q08828 whole entry, looked up) above

In series [10] the test system is Mus musculus. Put plainly: Analgesic activity in C57BL/6 mouse model of CFA-induced inflammatory pain model assessed as reduction in mechanical sensitivity in ipsilateral paw at 5 mg/kg, ip measured after 30 mins post dose by von Frey filament test based modified up-and-down technique. In kind it is functional, organism-based. The method in brief:
(§5)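 Male C57BL/6 mice (n=7) received CFA in the ipsilateral hind paw. On day 2, after baseline hypersensitivity was measured, they were given vehicle or 5 mg/kg i.p. Mechanical sensitivity of ipsilateral and contralateral paws was recorded 30 min after injection. Analysis used two-way repeated-measures ANOVA with Bonferroni test.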

For series [11], the system named is Mus musculus. Briefly: Effect on mechanical sensitivity in contralateral pa in C57BL/6 mouse model of CFA-induced inflammatory pain model at 5 mg/kg, ip measured after 30 mins post dose by von Frey filament test based modified up-and-down technique. In kind it is ADME, organism-based. The note with it: in vivo, 0.5 h. The method in brief:
as §5

For series [12], the system named is Mus musculus. Put plainly: Analgesic activity in C57BL/6 mouse model of CFA-induced inflammatory pain model assessed as reduction in mechanical sensitivity in ipsilateral paw at 5 mg/kg, ip measured after 1 day post dose by von Frey filament test based modified up-and-down technique. Type of series: functional, organism-based.

Chain of Adenylate cyclase type 5 (Homo sapiens) (O95622 whole entry, looked up): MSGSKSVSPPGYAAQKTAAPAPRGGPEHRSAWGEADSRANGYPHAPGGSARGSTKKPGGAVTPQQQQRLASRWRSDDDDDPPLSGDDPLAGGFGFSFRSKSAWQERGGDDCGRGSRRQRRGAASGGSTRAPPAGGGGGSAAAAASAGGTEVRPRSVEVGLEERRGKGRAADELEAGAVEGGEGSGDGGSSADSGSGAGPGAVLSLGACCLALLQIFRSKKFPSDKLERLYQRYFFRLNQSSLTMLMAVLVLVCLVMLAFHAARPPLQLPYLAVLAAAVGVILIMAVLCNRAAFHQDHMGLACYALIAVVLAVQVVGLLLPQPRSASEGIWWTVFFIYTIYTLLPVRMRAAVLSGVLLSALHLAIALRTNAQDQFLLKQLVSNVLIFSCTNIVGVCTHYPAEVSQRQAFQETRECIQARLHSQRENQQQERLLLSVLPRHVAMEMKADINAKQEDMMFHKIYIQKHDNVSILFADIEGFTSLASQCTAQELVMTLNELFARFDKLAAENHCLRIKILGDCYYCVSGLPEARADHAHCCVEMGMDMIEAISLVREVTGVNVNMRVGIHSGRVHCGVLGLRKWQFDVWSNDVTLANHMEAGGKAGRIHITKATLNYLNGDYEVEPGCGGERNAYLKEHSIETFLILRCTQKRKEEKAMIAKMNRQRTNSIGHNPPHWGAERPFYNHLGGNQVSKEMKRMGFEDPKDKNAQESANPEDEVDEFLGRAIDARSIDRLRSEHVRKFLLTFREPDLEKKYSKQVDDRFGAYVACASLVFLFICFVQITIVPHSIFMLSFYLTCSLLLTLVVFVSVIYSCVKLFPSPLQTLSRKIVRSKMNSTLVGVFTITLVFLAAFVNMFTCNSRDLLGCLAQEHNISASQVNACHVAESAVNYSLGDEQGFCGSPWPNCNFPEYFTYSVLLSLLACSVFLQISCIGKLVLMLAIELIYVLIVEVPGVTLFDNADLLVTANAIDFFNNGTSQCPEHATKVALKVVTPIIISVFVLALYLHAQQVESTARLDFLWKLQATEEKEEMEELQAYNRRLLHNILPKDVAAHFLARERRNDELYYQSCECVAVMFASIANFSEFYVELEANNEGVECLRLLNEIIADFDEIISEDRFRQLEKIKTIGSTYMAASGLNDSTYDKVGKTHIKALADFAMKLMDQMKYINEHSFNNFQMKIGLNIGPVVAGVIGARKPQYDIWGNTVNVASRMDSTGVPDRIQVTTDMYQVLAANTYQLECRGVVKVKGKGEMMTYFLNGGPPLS
T1 sequence (P40145 whole entry): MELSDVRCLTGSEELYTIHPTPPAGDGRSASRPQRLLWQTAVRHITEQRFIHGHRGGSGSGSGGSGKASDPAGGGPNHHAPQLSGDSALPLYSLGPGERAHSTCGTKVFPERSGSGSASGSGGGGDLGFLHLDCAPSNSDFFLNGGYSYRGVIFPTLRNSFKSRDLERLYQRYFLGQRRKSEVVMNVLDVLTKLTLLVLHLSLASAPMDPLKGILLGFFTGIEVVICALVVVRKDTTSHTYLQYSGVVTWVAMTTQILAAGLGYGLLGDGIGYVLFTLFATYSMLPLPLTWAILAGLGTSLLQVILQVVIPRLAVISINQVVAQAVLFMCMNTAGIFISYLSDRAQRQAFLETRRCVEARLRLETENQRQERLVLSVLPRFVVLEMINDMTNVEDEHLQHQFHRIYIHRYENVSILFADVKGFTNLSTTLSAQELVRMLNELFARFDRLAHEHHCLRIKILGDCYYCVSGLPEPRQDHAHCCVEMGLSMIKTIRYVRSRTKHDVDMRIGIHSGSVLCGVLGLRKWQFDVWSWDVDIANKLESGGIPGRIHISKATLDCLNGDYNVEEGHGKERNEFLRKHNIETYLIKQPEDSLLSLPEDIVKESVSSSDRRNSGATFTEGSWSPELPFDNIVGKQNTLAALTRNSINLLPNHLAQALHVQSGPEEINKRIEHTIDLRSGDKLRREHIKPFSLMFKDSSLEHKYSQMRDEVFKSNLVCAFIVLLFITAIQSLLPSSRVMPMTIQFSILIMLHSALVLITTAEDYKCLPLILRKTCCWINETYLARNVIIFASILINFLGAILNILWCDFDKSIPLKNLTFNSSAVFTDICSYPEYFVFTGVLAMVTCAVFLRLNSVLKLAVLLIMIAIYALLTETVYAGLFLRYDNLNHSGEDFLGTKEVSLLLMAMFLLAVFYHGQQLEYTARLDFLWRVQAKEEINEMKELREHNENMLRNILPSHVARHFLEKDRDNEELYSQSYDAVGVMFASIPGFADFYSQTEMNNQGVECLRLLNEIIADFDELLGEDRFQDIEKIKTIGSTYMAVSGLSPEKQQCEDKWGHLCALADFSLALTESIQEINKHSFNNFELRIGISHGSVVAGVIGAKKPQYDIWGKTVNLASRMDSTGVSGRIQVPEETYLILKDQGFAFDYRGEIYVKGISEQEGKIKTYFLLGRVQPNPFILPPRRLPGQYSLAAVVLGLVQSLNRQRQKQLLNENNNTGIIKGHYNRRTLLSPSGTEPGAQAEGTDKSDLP
Chain of Adenylate cyclase type 2 (Homo sapiens) (Q08462 whole entry): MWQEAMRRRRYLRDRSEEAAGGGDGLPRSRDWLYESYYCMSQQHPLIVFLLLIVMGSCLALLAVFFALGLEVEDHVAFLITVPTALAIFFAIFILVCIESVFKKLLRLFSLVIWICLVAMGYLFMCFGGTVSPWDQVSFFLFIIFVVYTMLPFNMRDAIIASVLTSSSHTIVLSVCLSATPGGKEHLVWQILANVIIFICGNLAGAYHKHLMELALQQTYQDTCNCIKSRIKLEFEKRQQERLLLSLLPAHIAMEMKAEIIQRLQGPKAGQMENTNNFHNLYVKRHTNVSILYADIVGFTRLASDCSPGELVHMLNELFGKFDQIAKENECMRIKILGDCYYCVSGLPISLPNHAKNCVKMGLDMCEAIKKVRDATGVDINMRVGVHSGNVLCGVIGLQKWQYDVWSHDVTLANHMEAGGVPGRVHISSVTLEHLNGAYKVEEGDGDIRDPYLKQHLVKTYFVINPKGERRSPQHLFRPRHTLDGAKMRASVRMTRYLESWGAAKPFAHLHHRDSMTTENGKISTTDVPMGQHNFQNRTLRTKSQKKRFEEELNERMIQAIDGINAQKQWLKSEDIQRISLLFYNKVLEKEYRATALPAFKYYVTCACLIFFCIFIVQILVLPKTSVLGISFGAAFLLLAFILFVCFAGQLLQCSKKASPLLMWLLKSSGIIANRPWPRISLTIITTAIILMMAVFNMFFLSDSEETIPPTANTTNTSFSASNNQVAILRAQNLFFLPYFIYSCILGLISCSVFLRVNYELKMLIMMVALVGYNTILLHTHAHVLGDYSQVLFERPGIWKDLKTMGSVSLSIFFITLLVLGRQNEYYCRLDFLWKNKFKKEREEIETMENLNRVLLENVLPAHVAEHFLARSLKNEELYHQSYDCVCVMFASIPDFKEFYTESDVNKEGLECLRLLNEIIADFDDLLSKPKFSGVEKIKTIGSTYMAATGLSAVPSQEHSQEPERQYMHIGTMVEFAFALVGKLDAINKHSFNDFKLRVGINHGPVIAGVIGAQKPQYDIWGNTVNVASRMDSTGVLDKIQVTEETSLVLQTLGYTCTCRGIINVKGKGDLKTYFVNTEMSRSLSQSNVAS

In general, inhibition refers to the change of the read-out against control, counted positive when it falls. As for `O=C(Nc1nnc(-c2ccco2)o1)c1ccccc1`, the Activity with HEK293 came to 73%. In addition, the inhibition on Adenylate cyclase type 8 [1] is 28%; on Adenylate cyclase type 1 [2], 20%.

`Nc1ncnc2c1NCN2C1CCCO1` (stereo not given): the inhibition result at Adenylate cyclase type 1 [3] was “Dose-dependent effect”.

As usually defined, the IC50 is the concentration that gives 50% inhibition. With `Cc1ccc(C(=O)Nc2nnc(-c3ccc4c(c3)OCCO4)o2)cc1`, the viability at 1 h, 30 µM in [4] was 98%. For the same compound, the Activity in [5] worked out at 194%; in [6], 218%. Further, the inhibition at Adenylate cyclase type 8 [1] was 25%. Besides, the IC50 at Adenylate cyclase type 1 [7] was determined as 12 µM.

With `COc1cc(C(=O)Nc2nnc(-c3ccc(F)cc3)o2)cc(C(F)(F)F)c1`, the viability at 1 h, 30 µM in [4] amounted to 108%. For the same compound, the IC50 at Adenylate cyclase type 8 [8] was found to be 29 µM. Moreover, the Ratio IC50 in the series filed under Homo sapiens is 5.8.

`Cc1ccc(C(=O)Nc2nnc(-c3ccc(F)cc3)o2)cc1`: in series [4], the viability at 1 h, 30 µM amounted to 104%. In addition, the Activity in [5] amounted to 170%; in series [6], 341%. Besides, the inhibition on Adenylate cyclase type 8 [1] came out at 31%. Further, in the series listed under Homo sapiens, the Ratio IC50 was over 3.6.

As for `O=C(Nc1nnc(-c2ccc3c(c2)CCCC3)o1)c1ccc(Br)cc1`, the viability at 1 h, 30 µM in series [4] was 113 to 115%. Also, the Activity in series [5] is 215%; in [6], 160%. Moreover, in the series listed under Homo sapiens, the Ratio IC50 fell in the range of 2.23 to 4.5.

As to `O=c1cc(C(Cl)(Cl)Cl)oc2ccc(Cl)cc12`, the IC50 at Adenylate cyclase type 1 [9] came out at 2300 nM.

Regarding `CCOc1cccc2cc(-c3nnc(NC(=O)c4ccccc4SC)o3)oc12`, the viability at 1 h, 30 µM in series [4] stood at 127%. Also, the IC50 at Adenylate cyclase type 8 [8] and on Adenylate cyclase type 1 [7] was 11 µM throughout. The Ratio IC50 in the series listed under Homo sapiens is 1.

For `COc1ccc(-c2nnc(NC(=O)c3cc(-c4cccs4)nc4ccccc34)o2)cc1`, the viability at 1 h, 30 µM in series [4] amounted to 118%. The values for the 50% inhibitory concentration (IC50) at Adenylate cyclase type 8 [8] and at Adenylate cyclase type 1 [7] were 5.6 µM and 4.6 µM, respectively. In the series filed under Homo sapiens, the Ratio IC50 came out at 1.2.

For the compound `Cc1cc(C(=O)Nc2nnc(-c3ccc(F)cc3)o2)cc(C(F)(F)F)c1`, the viability at 1 h, 30 µM in series [4] came to 102%. In addition, the outcome in the series with Mus musculus [10] was Active. The Activity entry in the series on Mus musculus [11] is “Non-Toxic”. Besides, the result in the series with Mus musculus [12] was inactive. Besides, the Ratio IC50 in the series filed under Homo sapiens turned out to be 2.9.

With `Cc1ccc(C(=O)Nc2nnc(-c3ccc4c(c3)CCCC4)o2)cc1`, the viability at 1 h, 30 µM in series [4] lay within 107 to 123%. In addition, the results for the Activity in series [5] and in series [6] were 139% and 275%, respectively. In addition, in the series filed under Homo sapiens, the Ratio IC50 lay within 0.79 to 7.4.

`O=C(Nc1nnc(-c2ccccc2)o1)c1cccc(C(F)(F)F)c1` showed an Activity with HEK293 of 78%. At Adenylate cyclase type 8 [1], the inhibition was 23%. In the series listed under Homo sapiens, the Ratio IC50 was over 2.3. Moreover, the IC50 on Adenylate cyclase type 1 [7] came to 13 µM.

For `O=C(Nc1nnc(-c2ccc(F)cc2)o1)c1ccccc1F`, the viability at 1 h, 30 µM in series [4] worked out at 87%. Also, the figures for the inhibition at Adenylate cyclase type 8 [1] and on Adenylate cyclase type 1 [2] were 13% and 12%, respectively.

`O=C(Nc1nnc(-c2ccc(F)cc2)o1)c1cccc(-c2ccccc2)c1` registered an Activity in the series on HEK293 of 71%. In the series filed under Homo sapiens, the Ratio IC50 stood at 3.

For `O=C(Nc1nnc(-c2ccc3c(c2)OCCO3)o1)c1ccc(Br)cc1`, the viability at 1 h, 30 µM in [4] amounted to 121%. The Activity is 159% in series [5] and 198% in series [6]. Moreover, the Ratio IC50 in the series listed under Homo sapiens turned out to be 6.8.

Take `CC(C)Oc1ccc(C(=O)Nc2nnc(-c3ccco3)o2)cc1`: in series [4], the viability at 1 h, 30 µM stood at 58%. The inhibition at Adenylate cyclase type 8 [1] came out at 21%; at Adenylate cyclase type 1 [2], 39%.

For `O=C(Nc1nnc(-c2ccc3c(c2)CCCC3)o1)c1ccc(Cl)cc1`, in series [4], the viability at 1 h, 30 µM was 97%. The results for the IC50 on Adenylate cyclase type 8 [8] and at Adenylate cyclase type 1 [7] were 3.6 µM and 1.5 µM, respectively. Moreover, in the series listed under Homo sapiens, the Ratio IC50 stood at 2.4.

Take `O=C(Nc1nnc(-c2ccc3c(c2)CCCC3)o1)c1cccc(C(F)(F)F)c1`: the viability at 1 h, 30 µM in [4] fell in the range of 107 to 125%. For the same compound, the Activity is 189% in series [5] and 449% in series [6]. Moreover, the inhibition result at Adenylate cyclase type 1 [3] was “Dose-dependent effect”. In addition, in the series filed under Homo sapiens, the Ratio IC50 lay in the range of 4.9 to 9.

For the compound `O=C(Nc1nnc(C2CCCCC2)o1)c1ccccc1`, the viability at 1 h, 30 µM in series [4] was 87%. In addition, the inhibition on Adenylate cyclase type 8 [1] came to 2%. The IC50 at Adenylate cyclase type 1 [7] was determined as 25 µM.

As to `O=C(Nc1nnc(C2CCCCC2)o1)c1ccc(Cl)cc1`, in series [4], the viability at 1 h, 30 µM worked out at 89%. Moreover, the inhibition at Adenylate cyclase type 8 [1] was 10%. Also, on Adenylate cyclase type 1 [7], the IC50 stood at 14 µM.

As to `CSc1cccc(C(=O)Nc2nnc(-c3ccc4c(c3)OCCO4)o2)c1`, the viability at 1 h, 30 µM in series [4] amounted to 109%. In addition, the inhibition at Adenylate cyclase type 8 [1] stood at 37%. Further, on Adenylate cyclase type 1 [7], the concentration for half-maximal inhibition (IC50) stood at 9.5 µM.

In the case of `CC(C)Oc1ccc(C(=O)Nc2nnc(-c3ccccc3)o2)cc1`, the viability at 1 h, 30 µM in [4] came to 101%. Moreover, at Adenylate cyclase type 8 [1], the inhibition amounted to 43%. Also, the Ratio IC50 in the series filed under Homo sapiens is over 5.5. The IC50 at Adenylate cyclase type 1 [7] stood at 5.4 µM.

On to `Cc1ccc(C(=O)Nc2nnc(C3CCCCC3)o2)cc1`, for which the viability at 1 h, 30 µM in series [4] is 111%. Besides, the inhibition at Adenylate cyclase type 8 [1] came to 1%. Besides, on Adenylate cyclase type 1 [7], the concentration for half-maximal inhibition (IC50) was 16 µM.
